Measurements published in ChEMBL document CHEMBL1145371, “Synthesis and preliminary evaluation of mono-[123I]iodohypericin monocarboxylic acid as a necrosis avid imaging agent” (Bioorg Med Chem Lett, 2007).
Where “and” joins values, the source holds several entries; their conditions need not be identical. Identical values can stand only once.

Experiments:
[1] = tested on: Blood; assay: Biodistribution in blood of NMRI mouse at 185 KBq, iv after 4 hrs; assay type: ADME, organism-based; conditions: in vivo
[2] = tested on: Blood; assay: Biodistribution in blood of NMRI mouse at 185 KBq, iv after 24 hrs; assay type: ADME, organism-based; conditions: in vivo
[3] = Biodistribution in carcass of NMRI mouse at 185 KBq, iv after 30 mins; assay type: ADME, organism-based; conditions: in vivo, 0.5 h
[4] = tested on: Urinary bladder; assay: Biodistribution in bladder of NMRI mouse at 185 KBq, iv after 30 mins; assay type: ADME, organism-based; conditions: in vivo, 0.5 h
[5] = tested on: Urinary bladder; assay: Biodistribution in bladder of NMRI mouse at 185 KBq, iv after 4 hrs; assay type: ADME, organism-based; conditions: in vivo
[6] = tested on: Urinary bladder; assay: Biodistribution in bladder of NMRI mouse at 185 KBq, iv after 24 hrs; assay type: ADME, organism-based; conditions: in vivo
[7] = tested on: Kidney; assay: Biodistribution in kidney of NMRI mouse at 185 KBq, iv after 30 mins; assay type: ADME, organism-based; conditions: in vivo, 0.5 h
[8] = tested on: Kidney; assay: Biodistribution in kidney of NMRI mouse at 185 KBq, iv after 4 hrs; assay type: ADME, organism-based; conditions: in vivo
[9] = tested on: Kidney; assay: Biodistribution in kidney of NMRI mouse at 185 KBq, iv after 24 hrs; assay type: ADME, organism-based; conditions: in vivo
[10] = tested on: Liver; assay: Biodistribution in liver of NMRI mouse at 185 KBq, iv after 30 mins; assay type: ADME, organism-based; conditions: in vivo, 0.5 h
[11] = tested on: Liver; assay: Biodistribution in liver of NMRI muse at 185 KBq, iv after 4 hrs; assay type: ADME, organism-based; conditions: mouse, in vivo
[12] = tested on: Liver; assay: Biodistribution in liver of NMRI mouse at 185 KBq, iv after 24 hrs; assay type: ADME, organism-based; conditions: in vivo
[13] = Biodistribution in spleen + pancreas of NMRI mouse at 185 KBq, iv after 30 mins; assay type: ADME, organism-based; conditions: in vivo, 0.5 h
[14] = Biodistribution in spleen + pancreas of NMRI mouse at 185 KBq, iv after 24 hrs; assay type: ADME, organism-based; conditions: in vivo
[15] = tested on: Lung; assay: Biodistribution in lung of NMRI mouse at 185 KBq, iv after 24 hrs; assay type: ADME, organism-based; conditions: in vivo
[16] = Biodistribution in intestine + faeces of NMRI mouse at 185 KBq, iv after 30 mins; assay type: ADME, organism-based; conditions: in vivo, 0.5 h
[17] = Biodistribution in intestine + faeces of NMRI mouse at 185 KBq, iv after 4 hrs; assay type: ADME, organism-based; conditions: in vivo
[18] = Biodistribution in intestine + faeces of NMRI mouse at 185 KBq, iv after 24 hrs; assay type: ADME, organism-based; conditions: in vivo
[19] = tested on: Brain; assay: Biodistribution in brain of NMRI mouse at 185 KBq, iv after 30 mins; assay type: ADME, organism-based; conditions: in vivo, 0.5 h
[20] = tested on: Brain; assay: Biodistribution in brain of NMRI mouse at 185 KBq, iv after 4 hrs; assay type: ADME, organism-based; conditions: in vivo
[21] = tested on: Brain; assay: Biodistribution in brain of NMRI mouse at 185 KBq, iv after 24 hrs; assay type: ADME, organism-based; conditions: in vivo
[22] = tested on: Blood; assay: Biodistribution in blood of NMRI mouse at 185 KBq, iv after 30 mins; assay type: ADME, organism-based; conditions: in vivo, 0.5 h
[23] = Biodistribution in carcass of NMRI mouse at 185 KBq, iv after 4 hrs; assay type: ADME, organism-based; conditions: in vivo
[24] = Biodistribution in carcass of NMRI mouse at 185 KBq, iv after 24 hrs; assay type: ADME, organism-based; conditions: in vivo
[25] = Partition coefficient, log P of the compound; assay type: physicochemical; conditions: octanol/water
How it was run: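 Octanol/buffer partitioning against 0.025 M phosphate buffer, pH 7.4; log P reported as mean ± deviation of n = 6 determinations.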

Question: With `Cc1cc(O)c2c(=O)c3c(O)cc(O)c4c5c(O)c([123I])c(O)c6c(=O)c7c(O)cc(C(=O)O)c8c1c2c(c34)c(c78)c65` as the molecule, how does the Drug uptake [1] read?
Answer: 1.6 %ID and 0.6 % ID/g

Question: And the Drug uptake [2]?
Answer: 0.1 %ID

Question: And the Drug uptake [3]?
Answer: 13.2 %ID

Question: And the Drug uptake [4]?
Answer: 0.3 %ID

Question: What about the Drug uptake [5] of the same molecule?
Answer: 7.1 %ID

Question: And the Drug uptake [6]?
Answer: 21.1 %ID

Question: And the Drug uptake [7]?
Answer: 2.9 %ID and 4.4 % ID/g

Question: What about the Drug uptake [8] of the same molecule?
Answer: 2.6 %ID and 4.8 % ID/g

Question: And the Drug uptake [9]?
Answer: 1 %ID and 1.9 % ID/g

Question: What about the Drug uptake [10] of the same molecule?
Answer: 64.4 %ID and 33.7 % ID/g

Question: And the Drug uptake [11]?
Answer: 22.4 %ID and 13.2 % ID/g

Question: What about the Drug uptake [12] of the same molecule?
Answer: 4.7 %ID and 2.7 % ID/g

Question: And the Drug uptake [13]?
Answer: 1.3 %ID and 3.9 % ID/g

Question: What about the Drug uptake [14] of the same molecule?
Answer: 0.2 %ID and 0.5 % ID/g

Question: What about the Drug uptake [15] of the same molecule?
Answer: 0.1 %ID and 0.2 % ID/g

Question: And the Drug uptake [16]?
Answer: 13.2 %ID

Question: What about the Drug uptake [17] of the same molecule?
Answer: 50.5 %ID

Question: What about the Drug uptake [18] of the same molecule?
Answer: 69.4 %ID

Question: What about the Drug uptake [19] of the same molecule?
Answer: 0 %ID

Question: And the Drug uptake [20]?
Answer: 0 %ID

Question: And the Drug uptake [21]?
Answer: 0 %ID

Question: What about the Drug uptake [22] of the same molecule?
Answer: 3.3 %ID and 1.3 % ID/g

Question: What about the Drug uptake [23] of the same molecule?
Answer: 10.3 %ID

Question: And the Drug uptake [24]?
Answer: 2.8 %ID

Question: What about the logP [25] of the same molecule?
Answer: 1.47

Question: For `Cc1cc(O)c2c(=O)c3c(O)cc(O)c4c5c(O)c([123I])c(O)c6c(=O)c7c(O)cc(C)c8c1c2c(c34)c(c78)c65`, which Drug uptake [1] is on record?
Answer: 28.2 % ID/g
